Most compounds without a hit are left out; they make up all but 6.7% or so of the library.
T cruzi inh – blocks replication of Trypanosoma cruzi. T. cruzi beta-gal in NIH3T3, luminescence, 90 h. inhibition, % (test concentration not listed). actives 1.4% (n = 300,000). AID 1885;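 active = mean inhibition across valid replicates above about 55%, limit read from the data; inconclusive = mean below that limit but half or more replicates reach it; inactive = mean below it, under half of replicates reach it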;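 also: signal also drops with host cell toxicity which is not excluded here; 0% = plate median of DMSO wells and 100% = zero luminescence signal; higher percent means less beta-gal luminescence so fewer parasites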
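Incubation – ≥90 h infection period, 3 h prior cell attachment · System – NIH/3T3 fibroblasts plus reporter T. cruzi · Doses – compound pinned at 50 nL/well, DMSO · Read-out basis – percent inhibition of parasite-derived β-gal signal · Signal – luminescent β-galactosidase signal after 60 min lysis · Also added – 5000 T. cruzi trypomastigotes/well · Medium – Low-serum DMEM with 2% FBS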
GRIN3A LBD mod – modulates the human NR3A ligand-binding domain | NR3A LBD differential scanning fluorimetry, Tm shift; 0% = protein alone, 100% = glycine-bound protein | Tm shift relative to glycine control, % at 25 µM | actives 2.5% (n = 340,000);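 active = melting temperature shift of at least 10% of the positive control shift, at one fixed dose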
CSC inhib – blocks cancer stem cells; cancer stem cell-like cells viability, luminescence; inhibition, % at 7.5 µM; actives 1.1% (n = 300,000); in the data active = inhibition above about 75%; inconclusive = no clear call, values can overlap the other calls; tested in HMLE shEcad cells
Beta apoptosis – beta cell apoptosis inhibition. INS-1E cytokine-induced death, ATP luminescence, 48 h; percent of positive-control rescue, neutral wells zero. protection from apoptosis, % (no concentration beside the values). actives 0.8% (n = 300,000). AID 435005;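 active = Every replicate reaches about 75%, or at least half do and their mean reaches it too, limit read from the data; inconclusive = At least half of replicates reach the limit but their mean does not; inactive = Under half of replicates reach the limit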;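 also: 0% = cytokine-treated negative control wells and 100% = positive control rescue; higher means more ATP so stronger rescue from cytokine killing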
CHOP inhibitor – CHOP inhibition in unfolded protein response; actives 3.8% (n = 220,000); inhibition, % at 10 µM; CHO-K1 CHOP-promoter luciferase, tunicamycin-induced, 15-18 h; AID 2732;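 active = compounds that reduced the stress-induced luciferase reporter signal by more than about 70% of percent inhibition, limit read from the data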;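 also: 0% = tunicamycin plus vehicle and 100% = wells without tunicamycin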
PREPL inh – human PREPL enzyme inhibition | Q4J6C6 | recombinant PREPL, fluorescence polarization activity-based probe | inhibition, % at 5.96 µM | actives 0.68% (n = 320,000);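 also: 0% = enzyme with DMSO and 100% = wells lacking enzyme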
Target sequence (Q4J6C6 whole entry, looked up): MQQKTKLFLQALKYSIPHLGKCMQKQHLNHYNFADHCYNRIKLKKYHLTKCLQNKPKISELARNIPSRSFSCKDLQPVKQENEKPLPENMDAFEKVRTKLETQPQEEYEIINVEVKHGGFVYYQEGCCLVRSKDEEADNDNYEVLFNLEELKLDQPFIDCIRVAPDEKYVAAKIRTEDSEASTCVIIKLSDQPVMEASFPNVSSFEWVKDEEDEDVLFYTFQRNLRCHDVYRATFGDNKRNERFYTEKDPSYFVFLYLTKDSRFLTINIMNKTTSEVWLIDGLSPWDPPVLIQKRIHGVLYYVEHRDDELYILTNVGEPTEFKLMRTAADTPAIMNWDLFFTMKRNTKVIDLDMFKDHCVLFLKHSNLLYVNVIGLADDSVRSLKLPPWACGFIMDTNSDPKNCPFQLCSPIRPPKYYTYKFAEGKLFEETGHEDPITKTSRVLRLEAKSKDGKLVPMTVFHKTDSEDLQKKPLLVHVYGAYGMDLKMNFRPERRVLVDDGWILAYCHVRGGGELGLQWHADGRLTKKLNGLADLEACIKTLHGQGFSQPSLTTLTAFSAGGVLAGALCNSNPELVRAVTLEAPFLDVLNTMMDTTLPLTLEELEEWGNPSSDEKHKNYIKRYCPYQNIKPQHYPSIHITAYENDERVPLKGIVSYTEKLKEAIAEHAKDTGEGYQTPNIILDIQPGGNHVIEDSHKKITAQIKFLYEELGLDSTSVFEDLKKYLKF
PREPL confirm – confirmation of human PREPL enzyme inhibitors; shares compounds with PREPL inh; recombinant PREPL, fluorescence polarization activity probe; inhibition, % at 5.96 µM; actives 67% (n = 2,000); AID 2803;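 also: 0% = protein with DMSO and 100% = wells lacking protein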
Starred values were filed as active, the others as inactive; ? = inconclusive; nt = not tested or not shown; ! = not confirmed by another sample. Rule as the data show it, unless noted: active = inhibition above about 43%; inactive = the rest.

SMILES	T cruzi inh	GRIN3A LBD mod	CSC inhib	Beta apoptosis	CHOP inhibitor	PREPL inh	PREPL confirm
O=C(Cn1cc[n+](CC(=O)c2ccc(Cl)cc2Cl)c1)c1ccc(Cl)cc1Cl	41	-1	14	15	4	46*	9
Cc1c(/C=N/Nc2nc3ccccc3[nH]2)c2ccccc2n1C	56*	3	35	117*	-218	45*	36
CN(C)CCNC(=O)C(=O)Nc1cc2c3c(c1)CCN3C(=O)CC2	-4	8	-8	2	nt	18	nt
Cc1ccc(Nc2nc(-c3c(C)nc4ncccn34)cs2)cc1	-44	2	62	9	-27	51*	45*
O=C1C2N=NN(CC(=O)N3N=C(c4ccccc4)CC3c3ccc([N+](=O)[O-])cc3)C2C(=O)N1c1ccccc1 (centres undefined)	-3	nt	12	4	4	29	nt
COc1ccccc1CNCCCCCCNCCCCCCCCNCCCCCCNCc1ccccc1OC	nt	nt	nt	nt	-13	nt	nt
C/C(=N\Nc1nc2ccccc2[nH]1)c1cc2ccccc2o1	24	7	20	26	-17	76*	72*
CCCC(=O)N1CCN(c2ccc(NC(=O)c3ccc([N+](=O)[O-])o3)cc2)CC1	38	1	nt	nt	-55	nt	nt
COc1ccc(NC(C)=O)cc1S(=O)(=O)N1CC=C(c2ccccc2)CC1	nt	3	7	0	nt	-13	nt
CCN1C(=O)/C(=C2/Sc3ccccc3N2CC)S/C1=N\c1ncn[nH]1	18	1	21	-16	1	48*	33
O=C1/C(=C/c2ccccc2F)SC(=S)N1CCC(=O)N1CCCCC1CCO (centres undefined)	-1	-1	15	nt	nt	46*	43*
O=C(COC(=O)/C=C/c1ccccc1Cl)NC1CCCCCC1	-18	-2	5	-2	62	7	nt
O=C(c1ccccc1)N1CCN(c2ccc(NCc3ccc4c(c3)OCO4)cc2)CC1	1	0	55	8	45	74*	53*
CC(=O)N1CCN(c2ccc(NCc3ccc(C)s3)cc2)CC1	-7	-12	-20	7	-6	54*	34
COc1ccc(NC(=O)c2ccccn2)cc1OC	-15	-1	-6	3	36	3	nt
CC(=O)N1CCN(c2ccc(NCc3ccc(Br)o3)cc2)CC1	nt	-1	12	-1	nt	44*	45*
CCCOC(=O)c1ccc(NC(=O)c2ccoc2C)cc1	18	1	1	7	52	6	nt
CCOC(=O)c1c(NC(=O)c2nn(CC)cc2Br)sc(C)c1C	14	-7	16	9	17	-2	nt
CC1=CCC2COC(c3ccc[n+](Cc4ccccc4)c3)C1C2 (centres undefined)	18	1	7	-14	-15	49*	36
C[C@H](CO)N1C[C@H](C)[C@@H](CN(C)S(C)(=O)=O)Oc2ccc(NC(=O)Nc3ccc(C(F)(F)F)cc3)cc2C1=O	nt	2	nt	-8	nt	12	nt
O=C(NC(=S)NNC(=O)c1ccccc1O)c1ccco1	-10	-10	15	0	2	13	nt
O=C(c1ccccc1)N1CCCCC1c1cccnc1 (centres undefined)	nt	-2	nt	nt	nt	nt	nt
O=C(NCCCn1ccnc1)C1CCN(S(=O)(=O)c2cc([N+](=O)[O-])ccc2Cl)CC1	nt	2	nt	1	nt	47*	41
Oc1nc(Nc2ccccc2)sc1/C=C1\C=Nc2ccccc21	33	27*	?	3	10	59*	63*
Cc1cccc(N(CC(=O)NC(C)(C)C)C(=O)CS(=O)CC(=O)Nc2ccc3c(c2)OCO3)c1 (centres undefined)	-5	1	2	0	-8	27	nt
SMILES	T cruzi inh	GRIN3A LBD mod	CSC inhib	Beta apoptosis	CHOP inhibitor	PREPL inh	PREPL confirm
Cc1nc2ccc([N+](=O)[O-])cc2c(=O)n1Cc1cccc(Br)c1	47	-11	19	0	nt	45*	34
COc1ccc(/C=C2/SC(=S)N(CC(=O)O)C2=O)cc1OCc1ccc(Cl)cc1	13	-2	8	4	nt	66*	67*
CCOC(=O)C1CN(S(=O)(=O)c2ccc(C)cc2)c2ccccc2O1 (centres undefined)	-9	-3	11	-1	nt	2	nt
Cc1ccc2cc(C(c3nnnn3Cc3ccccc3)N3CCc4ccccc43)c(=O)[nH]c2c1 (centres undefined)	11	-5	-5	-10	-14	-2	nt
O=C1N/C(=C/c2ccc(N3CCOCC3)cc2)C(=O)N1Cc1ccc(F)cc1	8	3	59	0	20	48*	75*
COc1cccc(CNC(=O)c2cc(COc3c(F)cccc3F)on2)c1	-2	-1	11	0	-11	50*	-2
O=C(Nc1ccc(N2CCN(C(=O)c3ccccc3)CC2)cc1)c1cc2ccccc2o1	nt	-15	nt	37	55	45*	36
CCCCOc1ccc(C)cc1CN(CCO)CCO	-6	1	-15	-6	4	0	nt
N#C/C(=C\c1ccc(-c2ccc([N+](=O)[O-])cc2)o1)C(=O)Nc1nc(-c2cccs2)cs1	0	-1	13	1	47	11	nt
COc1ccc2[nH]c(C)c(C(=O)CN3CCN(C/C=C/c4ccccc4)CC3)c2c1	32	-2	-14	-4	-6	44*	35
Cc1ccc([C@H]2C(C(=O)O)=CC[C@@H](c3cccc(Cl)c3)N2S(=O)(=O)c2ccc(C)cc2)cc1	nt	-3	nt	nt	nt	nt	nt
Cc1ccc(C(=O)Oc2ccc(/C=C3\C(=N)N4N=C(N5CCOCC5)SC4=NC3=O)cc2)cc1	-13	-34	nt	-6	nt	62*	41
O=C(C1=C[C@H](c2ccc(Br)cc2)C[C@H](OCc2ccc(CO)cc2)O1)N1CCOCC1	4	1	-8	7	11	43*	43
COc1ccc(NS(=O)(=O)c2ccc(NC(=S)NC(=O)/C=C/c3ccccc3)cc2)nn1	-10	-8	6	-9	-5	1	nt
CN(C)c1ccc(/C=C/C(=O)c2ccc3c(c2)OCO3)cc1	nt	1	31	-2	nt	52*	27
COC(=O)c1ccccc1OCCOCCOc1cccc2ccc(C)nc12	1	-1	-10	-5	26	49*	2
C(=N\n1cnnc1)/c1ccc(OCc2cccc3ccccc23)cc1	-5	-9	0	-3	57	50*	43
C/C(=N\NC(=O)C1CCCN(S(=O)(=O)c2ccccc2)C1)c1ccncc1 (centres undefined)	-1	-1	nt	3	10	43*	3
Cc1c(NCc2cc(Cl)cc(Cl)c2O)c(=O)n(-c2ccccc2)n1C	-6	-8	23	nt	24	50*	58*
O=S(=O)(c1ccc(-c2csc(=Nc3ccccc3)n2CCCN2CCOCC2)cc1)N1CCOCC1	21	0	6	2	39	44*	52*
COc1ccc(-c2cn(CCO)c(-c3ccncc3)n2)cc1	nt	-1	-4	1	nt	5	nt
